Assay outcomes deposited in PubChem by several laboratories.
Hits are enriched below; roughly 2.1% of the tested compounds scored in any of these assays.
MT1-MMP txn act: activates MT1-MMP transcription | activation factor at 10 µM | 86,000 compounds, 0.16% hits | HT1080 MT1-MMP promoter luciferase reporter, luminescence, overnight; stronger effect = higher value;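 active means activation factor of at least 2 for MT1-MMP transcription at 10 µM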
SF-1 act: SF-1 (human) activation; Q13285; CHO-K1 Gal4-SF-1 LBD luciferase reporter; % increase over DMSO SF-1-specific signal; activation, % at 10 µM; 65,000 compounds, 1.9% hits; AID 522;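 active means activation above the mean activation of all tested compounds plus 3 SD, cut at about 50% in these data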
Target sequence (Q13285 whole entry, looked up, the tested form may be a part): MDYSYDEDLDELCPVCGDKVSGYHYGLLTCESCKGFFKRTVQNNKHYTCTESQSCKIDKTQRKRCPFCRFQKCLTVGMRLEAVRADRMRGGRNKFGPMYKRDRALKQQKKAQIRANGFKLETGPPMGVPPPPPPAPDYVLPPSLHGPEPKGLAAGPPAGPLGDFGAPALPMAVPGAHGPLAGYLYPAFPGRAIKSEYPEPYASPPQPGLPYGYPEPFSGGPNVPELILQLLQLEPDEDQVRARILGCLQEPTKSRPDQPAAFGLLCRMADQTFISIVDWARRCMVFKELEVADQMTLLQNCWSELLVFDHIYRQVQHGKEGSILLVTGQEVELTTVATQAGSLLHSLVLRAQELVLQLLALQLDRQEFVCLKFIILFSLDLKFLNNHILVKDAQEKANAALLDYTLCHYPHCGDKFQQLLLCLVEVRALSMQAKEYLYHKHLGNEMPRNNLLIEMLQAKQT
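Test system: CHO-K1 cells with Gal4–hSF-1 LBD chimera plus Gal4-driven luciferase; Input: 4,000 cells/well; Compound: 10 µM only; Times: 20 h compound treatment, 37 °C; Measured by: steady-glow luciferase luminescence, read after 15 min reagent incubation; Measure: percent activation versus DMSO; Control set: DMSO and mock-transfected background; Replicates: one test per compound.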
RORA act: activates the human nuclear receptor RORA; P35398; CHO-K1 Gal4-RORA LBD luciferase reporter, luminescence; percent increase over mock-subtracted basal signal; activation, % at 10 µM; 65,000 compounds, 1.5% hits; AID 560;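 active means activation above the mean of all tested compounds plus 3 SD, cut at about 49% in these data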;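 further: 0% = DMSO-treated RORA cells and 100% = added signal equal to DMSO minus mock-transfected cells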
MMP-13 inhibitor: MMP13 (human) collagenase inhibition | P45452 | MMP-13 fTHP FRET cleavage, Mca fluorescence | inhibition, % at 4 µM | 65,000 compounds, 0.07% hits | AID 570;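 active means inhibition above the mean of compound-free control plate wells plus 3 SD, cut at about 14% in these data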;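 further: 0% = DMSO wells and 100% = wells with reference MMP-13 inhibitor after basal subtraction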
TNAP act mid DEA: activators of human TNAP at intermediate phosphate acceptor. P05186. activation factor at 20 µM. purified TNAP, CDP-star luminescence, 100 mM DEA, 30 min; stronger effect = higher value; scale: 0 levamisole-inhibited, 1 vehicle-only enzyme. 64,000 tested, under 10 active;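 active means activation factor of at least 2 at 20 µM, relative to controls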
Numbers without * were called inactive; · = not tested or not shown; ! = not active in a repeat.

SMILES | MT1-MMP txn act | SF-1 act | RORA act | MMP-13 inhibitor | TNAP act mid DEA
O=C(Nc1ccc2nc(-c3ccccc3)[nH]c2c1)c1ccco1 | 1.6 | · | · | · | ·
CCOc1ccc2nc(N3CCC(C(=O)N4CCN(c5ncccn5)CC4)CC3)sc2c1 | 1.2 | 18 | 70* | -9 | 1
CC(C)NC(=O)CCCOc1ccc(Cl)cc1Cl | 1.2 | · | · | · | ·
Nc1nnc(-c2cc3ccccc3oc2=O)s1 | 1.8 | 55* | 42 | -28 | 0.8
Cn1cnc2cc(NC(=O)c3ccc(Cl)cc3)ccc21 | 1.4 | 67* | 79* | 1 | 0.8
O=C(Nc1cccc2nsnc12)c1cccs1 | 1.7 | 24 | 78*! | -24 | 0.9
CCC1=C2CC[C@H]3C(=O)N(c4ccccc4)C(=O)[C@H]3[C@H]2[C@@]2(Cc3ccccc3)C(=NCc3ccccc3)OC(=O)N2C1=O | 1.1 | · | · | · | ·
O=C(c1ccc(-c2ccccc2)cc1)N1CCCC1 | 1.4 | 11 | -3 | 5 | 0.9
O=C(Nc1ccc(-c2noc(CCc3ccccc3)n2)cc1)c1ccco1 | 1.3 | 23 | 72* | 2 | 0.9
O=C1c2ccccc2S(=O)(=O)N1Cc1nc2ccccc2s1 | · | -43 | -54 | 1 | 0.9
O=C(OCc1nc2ccccc2s1)C1CCN(C2=NS(=O)(=O)c3ccccc32)CC1 | 1.6 | 53* | 26 | -3 | 0.9
CC(C)c1cc(C(=O)Nc2cccnc2)no1 | 1.4 | 30 | 61* | 0 | 0.9
CCc1c2c(nc3cccc(C(C)C)c13)-c1cccc(=O)n1C2 | 1.2 | · | · | · | ·
Brc1ccc(-c2nnc3n2C2(CCCC2)Cc2ccccc2-3)o1 | 1.1 | · | · | · | ·
CCCC(CCC)C(=O)Nc1c[nH]c(=O)[nH]c1=O | 0.9 | · | · | · | ·
N#CC1=C(N)c2ccccc2CC12CCCCC2 | 1 | · | · | · | ·
CN(C)CCCNC(=O)/C(=N\O)c1ccccc1 | 1.1 | · | · | · | ·
COC(=O)c1cc(-c2ccccc2)n(CCNC(=O)CCCCCN2C(=O)NC(c3ccc(-c4ccccc4)cc3)C(C(=O)OCc3ccccc3)=C2C)c1C (configuration not stated) | 1.2 | · | · | · | ·
Cc1noc(C)c1C(=O)Nc1sc2c(c1C(N)=O)CCCCC2 | 1.2 | 14 | -18 | 0 | 0.9
CCOc1ccccc1C(=O)Nc1cccc(-c2nnc(-c3ccccc3)o2)c1 | 1.2 | · | · | · | ·
O=C(CCCN1CCOCC1)c1ccc2c(c1)OCCO2 | 1.5 | 56* | 29 | 0 | 0.9
Cc1cc(C(=O)CSc2nncs2)c(C)n1-c1ccc2c(c1)OCO2 | 1.5 | 69* | 36 | -5 | 0.9
COC(=O)c1cccc(C23CC4(C2)[C@H](CN(C)[C@@H]4c2ccccc2)C3c2ccc(Cl)nc2)c1 (some centres not stated) | 1 | · | · | · | ·
CCCc1cc(C(=O)NC2CCCC2)no1 | 1.6 | 29 | 61* | -4 | 0.9
CCN1CCc2c(sc(NC(=O)c3ccc(S(=O)(=O)N4CCOCC4)cc3)c2C(N)=O)C1 | 1.1 | -7 | 4 | 2 | 0.9
SMILES | MT1-MMP txn act | SF-1 act | RORA act | MMP-13 inhibitor | TNAP act mid DEA
O=C(NCCc1ccccc1)/C(=N\O)c1ccccc1 | 1.8 | 64* | 14 | 0 | 0.9
CCC(=O)N1CCN(c2ccc(NC(=O)c3cc4ccccc4o3)cc2)CC1 | 1 | · | · | · | ·
Clc1ccccc1OCc1nnc(-c2ccccc2Br)o1 | 1.6 | 94* | 83* | 6 | 0.9
Cc1cc2n(n1)C(c1ccc(N(C)C)cc1)Nc1ccccc1-2 (configuration not stated) | 1.3 | 75* | 13 | -233 | 0.9
O=c1[nH]c(SCc2ccc(Cl)cc2)nc2c1CCC2 | 1.5 | -14 | -8 | 33* | 0.9
Cc1ccccc1-c1nc2cc(N)ccc2o1 | 0.9 | 58* | 41 | -11 | 1
CCCCCc1cc(O)c2c(C)cc(=O)oc2c1 | 1.1 | -3 | -21 | 5 | 1
CC(C)(C)n1ncc2c(=O)n(CC(=O)NCc3ccccc3Cl)cnc21 | 0.8 | 74* | 8 | -3 | ·
N#Cc1c(/N=C/c2ccco2)sc2c1CCCCC2 | 1 | 82* | 45 | -1 | 1
O=C(Nc1cnc2ccccn2c1=O)c1ccc(F)cc1 | 1.4 | 60* | 46 | -3 | 0.9
CCCCc1cc(O)c(CCCC)c(O)c1 | 1.2 | 35 | 50* | -2 | 0.9
CC(=O)c1ccc(N2CCN(C(=O)COc3ccccc3F)CC2)c(F)c1 | 1.3 | · | · | · | ·
Cc1cnc(NC(=O)CSc2nnc(-c3ccccc3)o2)s1 | 1.2 | 88* | 21 | 6 | 0.9
CCOC(=O)c1c(C)[nH]c(C(=O)Nc2ccc3c(c2)OCO3)c1C | 1.2 | 132* | 59* | -5 | 0.9
O=c1c2ccccc2c(C=NCCO)c(O)n1-c1ccccc1 | 1.3 | 10 | -1 | 15* | 0.9
Cn1c(NC(=O)C2CC2)cc(=O)n(C)c1=O | 1.1 | -19 | -11 | -2 | 0.9
C=CCn1c(-c2ccccc2)c[nH]c1=S | 1.6 | 53* | 6 | -6 | 1.2
O=C(NCc1ccccc1)c1cc(-c2ccco2)on1 | 1.4 | 22 | 24 | 2 | 0.8
COc1ccc(NC(=O)C2CCCN2S(=O)(=O)c2cccc3cccnc23)c(OC)c1 (configuration not stated) | · | -12 | -3 | 4 | 0.8
Cc1cc(=O)n2[nH]cc(C(=O)O)c2n1 | 1.3 | · | · | · | ·
Cc1ccc(C2/C(=C(/O)c3cnn(-c4ccccc4)c3C)C(=O)C(=O)N2CCN2CCOCC2)o1 (configuration not stated) | 1.2 | 54* | 22 | -9 | 0.8
CC(C)(C)n1ncc2c(=O)n(CC(=O)NCCc3ccccc3)cnc21 | 1.4 | 32 | -1 | 3 | 0.9
Cc1nc2ccc(NC(=O)N3CCCCC3)cc2s1 | 1.4 | 54* | 30 | -4 | 1.1
Cc1nc2cc(NC(=O)N3c4ccccc4CC3C)ccc2o1 (configuration not stated) | 1.3 | 79* | 41 | 4 | 0.9
O=C(CSc1nncs1)NCc1ccc2c(c1)OCO2 | 1.3 | 11 | -5 | 1 | 0.9
SMILES | MT1-MMP txn act | SF-1 act | RORA act | MMP-13 inhibitor | TNAP act mid DEA
CCOC(=O)C1=C(C)N(CCCCCC(=O)O)C(=O)NC1c1cccc(Cl)c1Cl (configuration not stated) | 1.2 | · | · | · | ·
O=C1CN(C(=O)OCc2ccccc2)c2ccccc2N1 | 1.4 | 47 | 51* | 3 | 1
CN1C(=O)CSc2ccc(NC(=O)N3CCc4ccccc43)cc21 | 1.2 | 105* | 75* | -3 | 0.9
COC(=O)c1ccc(N(C(=O)c2ccco2)C(C(=O)NC2CCCC2)c2ccco2)cc1 (configuration not stated) | 1.3 | · | · | · | ·
COC(=O)c1c(-c2cccnc2)csc1NC(=O)c1cc(C)on1 | 1.6 | 80* | 57* | -5 | 0.9
CC(=O)c1ccc(NC(=O)c2cccs2)cc1 | 1.3 | · | · | · | ·
CCCc1cc2c(n1Cc1cc(F)cc(F)c1)C(C)C1CN(C(=O)c3ccccc3)C(C)(C(=O)OC)C21 (configuration not stated) | 1.1 | · | · | · | ·
C=CCSc1n[nH]c(-c2ccccc2)n1 | 1.4 | · | · | · | ·
O=C(Cc1ccc(Cl)cc1)NCCN1CCCC1 | 1.2 | 8 | 9 | 5 | 0.9
